A selection: hits, their analogues and other compounds. The true share with any hit is near 3.1%.
ADAM10 inh – inhibitors of human ADAM10. inhibition, % at 7 µM. O14672. hit rate 0.62% among 370,000. AID 720582. recombinant ADAM10, EDANS/DABCYL FRET peptide cleavage, 3 h;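 active = inhibition above a per-campaign cutoff equal to the mean of compounds falling between control-based bounds plus 3 SD, cut at about 20% in these data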;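 note: 0% = DMSO wells while the 100% control is not disclosed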
Target sequence (O14672 214-748 limits assumed): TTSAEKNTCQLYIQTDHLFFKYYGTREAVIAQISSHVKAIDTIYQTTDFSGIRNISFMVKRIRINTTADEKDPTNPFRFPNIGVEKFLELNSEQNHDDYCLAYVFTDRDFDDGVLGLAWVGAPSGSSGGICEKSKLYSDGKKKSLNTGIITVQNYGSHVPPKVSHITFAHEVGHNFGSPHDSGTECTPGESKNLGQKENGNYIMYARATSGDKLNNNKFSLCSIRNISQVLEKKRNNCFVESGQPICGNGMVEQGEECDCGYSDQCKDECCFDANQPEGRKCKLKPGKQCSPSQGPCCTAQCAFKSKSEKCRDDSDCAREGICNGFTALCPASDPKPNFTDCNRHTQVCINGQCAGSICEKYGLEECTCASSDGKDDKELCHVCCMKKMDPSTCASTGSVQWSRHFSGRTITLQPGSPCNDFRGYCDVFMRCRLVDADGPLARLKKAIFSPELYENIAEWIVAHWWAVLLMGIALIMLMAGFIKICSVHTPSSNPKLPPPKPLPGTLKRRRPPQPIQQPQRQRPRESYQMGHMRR
MPTP inh – permeability transition pore inhibition | isolated mouse mitochondria, Ca2+ swelling absorbance, 30 min | inhibition, % at 10 µM | hit rate 1.4% among 360,000 | AID 602449;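 active = inhibition of 50% or more, scaled per plate between neutral and stimulator controls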;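 note: 0% = DMSO wells given calcium and 100% = 1 mM EGTA wells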
V-ATPase pHluor – regulators of yeast V-ATPase proton transport; S. cerevisiae, pHLuorin cytosolic pH fluorescence; response, % at 10 µM; hit rate 0.37% among 350,000; in the data active = response mostly above about 7.3%, no sharp cut-off; inactive = mostly below about 5.4%; note: actives read high
Lipid droplet – modulators of hepatic lipid droplet formation; inhibition, % at 6.5 µM; AID 1656; hit rate 0.4% among 240,000; AML12 mouse hepatocytes, oleate lipid droplets, BODIPY imaging;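 active = lipid droplet intensity inhibited by at least 50%, with more than 500 cells counted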
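System: AML12 hepatocytes (mouse). Probe or stimulus: oleic acid at 100 µM to induce lipid droplet formation. Times: overnight treatment with compound plus oleate. Detection: Image-based BODIPY and DAPI two-channel analysis. Evaluation: percent inhibition of filter-corrected integrated lipid droplet intensity per well.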
ADAM17 inh – inhibitors of human ADAM17. P78536. recombinant ADAM17, EDANS/DABCYL FRET peptide cleavage. AID 720648. hit rate 0.83% among 370,000. inhibition, % at 6.95 µM;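 active = inhibition above the mean of compounds lying between control limits plus 3 SD, set per campaign, cut at about 8.5% in these data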;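 note: 0% = DMSO-only wells as the low control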
aDG glyco act – increases alpha dystroglycan glycosylation; Pro5-aDG cells, alpha-DG glycosylation AlphaScreen (IIH6); 0% Pro5, 100% B10-LARGE cell signal; activation, % at 10 µM; hit rate 0.22% among 360,000;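 active = activation of at least 8% versus controls, or a plate z-score of at least 8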;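 note: Pro5 are CHO cells carrying HIG-tagged alpha-DG that lacks glycosylation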
Rh123 counter – mitochondrial membrane potential, counter-screen. shares compounds with MPTP inh. isolated mitochondria, Rhodamine 123 fluorescence. inhibition, % at 10 µM. hit rate 78% among 5,000. AID 624504; in the data active = inhibition above about 22%;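 note: 0% = DMSO vehicle and 100% = positive control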
MPTP swell DR – dose response confirmation of mitochondrial permeability transition pore inhibitors; IC50, µM; hit rate 58% among 780; isolated mitochondria swelling, absorbance; shares compounds with MPTP inh; in the data active = IC50 below about 20 µM
MPTP cs DR – active in counter-screen for permeability transition pore inhibitors. hit rate 49% among 780. IC50, µM. AID 651564. isolated mitochondria counterscreen, fluorescence read-out. shares compounds with MPTP inh; in the data active = IC50 below about 80 µM
An asterisk follows results filed as active; i = inactive; / = not tested or not shown.

SMILES | ADAM10 inh | MPTP inh | V-ATPase pHluor | Lipid droplet | ADAM17 inh | aDG glyco act | Rh123 counter | others
O=C(O)c1ccc(Cl)c(S(=O)(=O)N(Cc2ccccc2)c2ccc(Cl)cc2)c1 | 8.7 | 2.0 | 0.3 | -0.6 | -1.6 | 0.0 | /
Cn1c(=O)n(C)c2cc([N+](=O)[O-])c(N3CCN(S(=O)(=O)c4ccc(C(C)(C)C)cc4)CC3)cc21 | 1.7 | 54.3* | -3.3 | 2.3 | -5.2 | 3.1 | 70.8*
Cc1[nH]nc2c1C(c1ccccc1)N(Cc1ccccc1)C2=O (stereo unspecified) | 0.0 | / | / | / | 0.8 | / | /
CCOC(=O)Cc1nc(N2CCN(C=O)CC2)c2c(C)c(C(=O)OCC)sc2n1 | -14.8 | / | / | / | -1.5 | / | /
Fc1cccc2sc(Nc3nnc(-c4ccccc4)o3)nc12 | -114.2 | 75.7* | 2.6 | -9.5 | -16.8 | 0.4 | 76.0*
COc1ccc(-n2nnnc2/C(=C/N(C)C)C(=O)c2ccccc2)cc1 | 5.7 | 3.6 | 3.1 | -13.6 | -2.9 | -0.1 | /
CC(NC(N)=O)C(=O)Nc1ccc(Cl)c(S(=O)(=O)Nc2ccc(Cl)cc2)c1 (stereo unspecified) | 4.6 | -1.9 | -0.9 | 7.9 | -1.8 | 0.3 | /
COc1ccccc1NC(=O)OCCCN1CCC2(CCC(C)CC2)C1=O (stereo unspecified) | -9.7 | / | / | / | -0.7 | / | /
O=c1c2c(nc3c(-c4cccc(Br)c4)c[nH]n13)CCCC2 | -5.1 | 58.4* | -4.7 | 3.2 | -4.8 | 2.8 | 72.8*
Cc1ccccc1OCc1nc2c3c(ncn2n1)-c1ccccc1CC31CCCC1 | -7.7 | 69.0* | 1.6 | -6.9 | -0.7 | 0.5 | 1.1 | MPTP swell DR=12.8*;MPTP cs DR=>80
CCC(C)NC(=O)c1ccc2c(c1)N(Cc1ccccc1)C(=O)CS2 (stereo unspecified) | -0.8 | -1.2 | -2.8 | 3.0 | -6.2 | 0.5 | /
CCOC(=O)c1sc(=S)n(C)c1NC(=O)c1ccc(C(C)(C)C)cc1 | 3.1 | 75.0* | 0.3 | 12.8 | 3.1 | 0.1 | 88.5*
Cc1sc2ncnc(NCC(O)c3ccc([N+](=O)[O-])cc3)c2c1C (stereo unspecified) | -5.9 | 92.2* | -7.1 | 2.1 | 2.8 | 1.3 | 91.1*
Cc1cccc(OCCCCNCc2ccccc2)c1 | -12.9 | 58.8* | 0.8 | 21.4 | 1.1 | 1.0 | 0.5 | MPTP swell DR=6.84*;MPTP cs DR=>80
COc1ccc2cc(-c3cn(C(=O)N(c4ccccc4)c4ccccc4)nn3)ccc2c1 | 6.8 | / | / | / | -0.3 | / | /
C[C@@H]1COc2cc(Br)ccc2S(=O)(=O)N1Cc1cn(Cc2ccc(C(F)(F)F)cc2)nn1 | 5.5 | / | / | / | -1.8 | / | /
Cc1cc(C)nc(N2CCC(C(=O)N(C)CCc3ccccn3)CC2)n1 | -25.0 | / | / | / | -9.5 | / | /
CN(CCCOC(=O)c1cccs1)C1CN(Cc2cn(Cc3ccccc3Cl)nn2)S(=O)(=O)C1 (stereo unspecified) | -6.6 | / | / | / | -3.6 | / | /
CCCCc1ccc(NC(=S)NCCO)cc1 | 2.4 | 2.1 | 3.4 | -1.3 | -2.1 | 0.2 | /
O=C(CCc1nc(-c2ccccc2F)no1)Nc1ccc(Oc2ccccc2)cc1 | 17.7 | 106.8* | -2.8 | / | 8.3 | 2.9 | 93.6*
Cc1[nH]c2ccccc2c1C(=O)CN1C(=O)NC2(CCCCCC2)C1=O | 4.0 | -1.0 | -0.6 | / | 2.9 | 0.3 | /
CCN1CCN(c2ccc(NC(=O)CCc3c(C)nc4c(-c5ccccc5)c(C)nn4c3C)cc2)CC1 | -2.9 | 53.9* | -4.5 | / | -0.9 | 2.4 | -24.6 | MPTP swell DR=14.9*;MPTP cs DR=>80
COc1cc(C(=O)N(C)CC2CCN(CCc3cccc(C(F)(F)F)c3)CC2)ccc1C | -1.0 | 81.0* | 2.4 | -5.6 | -4.0 | 0.5 | 0.8 | MPTP swell DR=7.63*;MPTP cs DR=24.8*
O=S(=O)(c1cccs1)N1CCC(c2cn3ccccc3n2)CC1 | -31.0 | / | / | / | -9.1 | / | /
Cc1ccc(C)c(NC(=O)C(=O)NCCc2c[nH]c3ccccc23)c1 | -4.2 | 0.9 | 2.7 | -10.7 | -4.8 | 0.1 | /
SMILES | ADAM10 inh | MPTP inh | V-ATPase pHluor | Lipid droplet | ADAM17 inh | aDG glyco act | Rh123 counter | others
Cc1cc(-c2ccc(C)c(S(=O)(=O)NCCCN3CCN(c4ccccc4F)CC3)c2)on1 | 0.3 | 72.5* | 2.8 | -10.1 | -3.4 | 2.2 | 84.8*
COc1cc(NC(=O)c2csc(N)n2)cc(C(=O)Nc2cccc(C(F)(F)F)c2)c1 | -1.8 | -1.0 | 1.9 | 3.8 | 6.1 | -0.1 | /
CC(C)CN1C(=O)c2ccc(C(=O)Nc3ccncc3)cc2C1=O | -3.6 | 60.0* | 5.6 | / | -5.1 | 0.0 | 70.3*
CCC(=NC(C)c1ccccc1)c1c(O)n(C)c(=O)n(C)c1=O (stereo unspecified) | 8.8 | 67.0* | -1.9 | -50.2 | -2.1 | 3.4 | 33.0*
Cc1ccccc1Nc1nc(N)nc(COC(=O)c2ccccc2)n1 | 5.2 | -0.7 | 0.0 | 2.3 | -1.0 | -0.1 | /
CCOc1ccc(/C=N/NC(=O)Cc2csc(Nc3cccc(C(F)(F)F)c3)n2)cc1 | 11.6 | 1.6 | -0.8 | 29.5 | 3.4 | 0.5 | /
CN1CCN(/N=C/c2c3ccccc3c(Cl)c3ccccc23)CC1 | -55.1 | 90.6* | -1.4 | 11.0 | -22.5 | 0.4 | -21.3
COC1CCC2(C)C(=CCC3C4CC(O)CC4(C)CCC32)C1 (stereo unspecified) | 0.9 | 80.7* | -1.3 | / | -2.6 | 1.7 | 73.4*
CC(=O)c1ccc(NC(=O)c2ccc(C)c(Br)c2)cc1 | 6.4 | 13.0 | 2.4 | -1.7 | 1.4 | 1.6 | /
COc1ccc(-c2[nH]c(-c3cc(OC)c4c(c3)OCO4)nc2-c2ccccc2)cc1 | -236.7 | 94.7* | -1.8 | 0.4 | -110.9 | 1.5 | 69.2*
CCOC(=O)c1csc(NC(=O)Nc2cccc(Cl)c2)n1 | 6.2 | 96.6* | -3.7 | -12.9 | 0.3 | 0.2 | 84.2*
OCCN1CCN(c2nc(-c3ccccc3)c3cc(Cl)ccc3n2)CC1 | -147.0 | 79.6* | 0.3 | / | -51.2 | 3.9 | -14.4 | MPTP swell DR=9.16*;MPTP cs DR=>80
O=C(Cc1ccccc1)NC(=S)Nc1cccc(C(F)(F)F)c1 | 12.9 | 5.2 | 3.8 | / | 7.1 | 0.0 | /
Fc1cccc(CCN2C(=S)NC[C@@H]2Cc2ccccc2)c1 | 5.5 | 0.9 | -2.9 | -13.0 | -0.5 | 1.6 | /
CC(=O)Nc1ccc(C(O)(C(F)(F)F)C(F)(F)F)cc1 | -7.0 | 0.4 | 0.0 | 0.0 | -1.9 | -0.1 | /
